# An excerpt weighted towards active compounds, which were near 3.7% of everything screened.
# KCNK3 inh = human KCNK3 channel inhibitors, primary screen, CHO cells, FluxOR thallium flux, B-score. Potassium channel subfamily K member 3 (Homo sapiens), O14649. FluxOR fluorescence; active compounds read low. B-score at 10 µM. 340,000 compounds, 0.84% hits. AID 602410, 2012;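 active = B-score under library mean minus 4 SD, starting fluorescence ratio at most library mean plus 5 SD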;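 note: more negative B-score means stronger inhibition of thallium flux through KCNK3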
# KCNQ1 pot = potentiators or activators of KCNQ1 channel, primary screen, cell-based, thallium flux, high-throughput; 310,000 compounds, 0.35% hits; Potassium voltage-gated channel subfamily KQT member 1 (Homo sapiens), P51787; CHO-K1 KCNQ1, thallium flux FluxOR fluorescence; active compounds read high; B-score at 10 µM; AID 2648, 2010;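 active = fluorescence ratio B-score, a plate-corrected score, at least three library SD, with initial intensity B-score within 5 SD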
# Target sequence (P51787 whole entry, looked up): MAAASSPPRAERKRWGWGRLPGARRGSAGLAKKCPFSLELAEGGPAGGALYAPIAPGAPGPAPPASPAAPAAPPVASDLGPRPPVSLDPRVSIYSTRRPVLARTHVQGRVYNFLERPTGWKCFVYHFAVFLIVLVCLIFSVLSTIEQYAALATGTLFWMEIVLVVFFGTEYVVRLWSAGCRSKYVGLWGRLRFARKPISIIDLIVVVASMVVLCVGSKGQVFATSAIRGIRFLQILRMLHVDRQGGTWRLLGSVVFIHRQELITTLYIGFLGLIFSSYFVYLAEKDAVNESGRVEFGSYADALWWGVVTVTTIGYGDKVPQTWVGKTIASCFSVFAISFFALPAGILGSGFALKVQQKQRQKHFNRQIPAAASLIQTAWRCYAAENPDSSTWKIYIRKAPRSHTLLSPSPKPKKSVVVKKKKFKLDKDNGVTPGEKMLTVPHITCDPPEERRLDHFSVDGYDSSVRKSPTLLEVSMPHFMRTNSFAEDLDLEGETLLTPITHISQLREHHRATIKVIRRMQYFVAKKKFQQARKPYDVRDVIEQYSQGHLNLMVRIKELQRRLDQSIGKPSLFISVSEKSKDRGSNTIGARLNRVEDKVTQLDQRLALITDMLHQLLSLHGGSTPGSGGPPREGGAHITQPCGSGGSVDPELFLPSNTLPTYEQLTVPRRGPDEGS
#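 assay system = KCNQ1-transfected CHO-K1 cells | medium = assay buffer with matched DMSO | probe or stimulus = depolarizing K+/Tl+ stimulus, K2SO4 and Tl2SO4 each 12.5 mM in 5x stock | dosing = single dose | incubation = dye 90 min, compound 20 min, room temperature | detection = kinetic FluxOR fluorescence, 10 s baseline plus 110 s post-stimulus | evaluation = ratio B score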
# Kir21 inh = inhibitors of mouse Kir2.1 inward-rectifier potassium channel; B-score at 10 µM; Inward rectifier potassium channel 2 (Mus musculus), P35561; 310,000 compounds, 0.85% hits; HEK293-Kir2.1, FluxOR thallium flux fluorescence; active compounds read low;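 active = fluorescence ratio B-score at or below minus 3 SD of library scores, with starting-brightness B-score within 2 SD, cut at about -4.2 in these data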;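 note: channel flux triggered by added potassium and thallium sulfate stimulus; B-score of peak minus minimum fluorescence over baseline after thallium stimulus; more negative B-score means stronger Kir2.1 block with less thallium influx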
# KCNK9 block = KCNK9 potassium channel inhibitors, primary screen, HEK293 cells, thallium flux; B-score at 10 µM; FluxOR thallium flux fluorescence; active compounds read low; 310,000 compounds, 1.2% hits;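 active = ratio B-score over 3 SD below the library mean, with starting fluorescence within 5 SD of its mean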;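 note: negative B-score means less thallium flux so channel inhibition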
# KCNQ1 block = inhibitors of human KCNQ1 channel, primary screen, cell-based, thallium flux, high-throughput | B-score at 10 µM | AID 2642, 2010 | 310,000 compounds, 1.3% hits | CHO-K1 KCNQ1, FluxOR thallium flux fluorescence; active compounds read high | Potassium voltage-gated channel subfamily KQT member 1 (Homo sapiens), P51787;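 active = compounds whose thallium flux B-score, printed positive for inhibition, exceeds three library SD while starting fluorescence stays within three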;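 note: channel opened by potassium depolarization with thallium stimulus after 20 min compound exposure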
# hERG rescue = hERG rescue from dofetilide block, primary screen, cell-based, CHO-hERG, FluxOR thallium flux, dofetilide IC70; activation (rescue from dofetilide block), less the hit threshold, % at 10 µM; 310,000 compounds, 0.51% hits; Voltage-gated inwardly rectifying potassium channel KCNH2 (Homo sapiens), Q12809; dofetilide IC70 present; AID 1511, 2009;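 active = activation above the mean of controls blocked by dofetilide plus 5 SD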;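 note: thallium influx through hERG after potassium depolarization seen as dye fluorescence rise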
# KCNK9 inh conf = KCNK9 potassium channel inhibitors, confirmation, HEK293 cells, thallium flux, duplicate; shares compounds with KCNK9 block; FluxOR thallium flux fluorescence; inhibition, % at 10 µM; 4,900 compounds, 43% hits; AID 492992, 2010;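 active = thallium signal inhibited by more than 5 SD of the compound-free buffer control wells, on both duplicate plates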;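 note: 0% = assay buffer control wells without compound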
# Kir21 sel = mouse Kir2.1 channel inhibition, confirmation, selectivity assay for KCNK9 modulator project, cell-based, HEK293, thallium flux. 4,900 compounds, 4% hits. shares compounds with KCNK9 block. inhibition, % at 10 µM. Kir2.1 cells, FluxOR thallium flux fluorescence;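 active = thallium signal drop more than 5 SD beyond the mean of the no-compound control wells, seen in both duplicate plates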;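 note: signal is fluorescence rise after thallium addition divided by baseline fluorescence; plate controls were assay buffer only for no effect and full block by chlorpromazine control for full effect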
# KCNK9 uninduced = thallium flux in non-induced HEK293 cells, confirmation, counter-screen for KCNK9 inhibitor project, cell-based, second counter screen, non-induced KCNK9-HEK293; 4,900 compounds, 40% hits; FluxOR thallium flux; inhibition, % at 10 µM; shares compounds with KCNK9 block;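 active = thallium signal drop beyond 5 SD of the untreated control mean, on both duplicate plates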;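 note: plate controls were buffer only IC0 wells for no effect and SID17386958 at its maximal inhibitory level for full effect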
# KCNK3 confirm = retest of human KCNK3 channel inhibitors, confirmation, CHO cells, FluxOR thallium flux, triplicate. shares compounds with KCNK3 inh. 2,400 compounds, 99% hits. ratio percent of control, % at 10 µM. FluxOR fluorescence; 0% buffer, 100% carvedilol maximal block;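 active = ratio percent of control, averaged over triplicates, above buffer control mean plus 5 SD, cut at about 64% in these data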;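 note: ratio is the fluorescence rise from min to max over baseline after thallium stimulus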
# KCNK3 uninduced = thallium flux inhibition in non-induced cells, primary screen, counter-screen for KCNK3 inhibitor project, cell-based, non-induced KCNK3 line, FluxOR thallium, triplicate; thallium flux ratio (lower = more inhibition) at 10 µM; 2,400 compounds, 40% hits; shares compounds with KCNK3 inh; non-induced KCNK3 parental cells; active compounds read low;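 active = thallium flux ratio, averaged over three wells, more than 5 SD below the buffer control mean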;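 note: host cells are CHO cells without KCNK3 induction; ratio is peak minus trough fluorescence over baseline then normalized to buffer controls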
# An asterisk follows results filed as active; i = inactive; · = no result shown.
SMILES,KCNK3 inh,KCNQ1 pot,Kir21 inh,KCNK9 block,KCNQ1 block,hERG rescue,KCNK9 inh conf,Kir21 sel,KCNK9 uninduced,KCNK3 confirm,KCNK3 uninduced
C=CCOc1ccc(CN(C)CC(=O)Nc2ccccc2[N+](=O)[O-])cc1,-9.5*,i,-0.23,i,i,-16.1,i,i,i,98.7*,0.159*
O=C(c1c(F)cccc1F)N(C1CCCCC1)C1CCCCC1,-12.2*,i,-0.25,-12*,i,-6.1,67.5%*,i,27.5%*,132.7*,0.124*
Fc1ccc(C(CCCn2nnc(-c3cccnc3)n2)c2ccc(F)cc2)cc1,-15.3*,i,0.01,-12.5*,15*,-17.6,55.0%*,i,37.5%*,148.3*,i
CCCCC[C@H](O)/C=C/[C@H]1CCC(=O)[C@@H]1CCCCCCC(=O)N1CCCCC1CO (stereo partly drawn),i,i,-0.1,-11.6*,i,-4.1,60.0%*,i,i,84.7*,i
N#Cc1cccc(C(c2nnnn2C2CCCC2)N2CCC(Cc3ccccc3)CC2)c1 (stereo not drawn),-11*,i,0.11,-12.1*,i,-16.2,58.5%*,i,30.0%*,112.0*,0.152*
CCn1c(SCC(=O)NC2CCCCC2)nnc1-c1cc2cccc(OC)c2o1,i,i,-1.17,i,i,-9.4,i,i,i,·,·
O=C(NCC1CCOCC1)c1ccc2nc(Cc3cccc(Cl)c3)oc2c1,i,i,1.12,i,i,-2.0,·,·,·,·,·
O=C(Nc1ccccc1)C1=C(O)CC(c2ccco2)CC1=Nc1ccccc1 (stereo not drawn),i,i,0.05,-11.5*,i,-6.5,27.0%*,i,36.0%*,114.7*,0.155*
CCOC(=O)c1ccc(NC(=O)c2cccc3c2C(=O)N(CC2CCCO2)C3)cc1 (stereo not drawn),-9.33*,i,-1.35,-8.62*,i,-19.9,63.5%*,i,i,131.0*,0.133*
COc1cccc(-c2ccc(SCc3ccccn3)nn2)c1,i,i,-1.72,i,i,-22.9,i,i,i,·,·
CCOc1ccccc1NC(=O)c1ccccc1NC(=O)c1ccco1,i,i,1.44,i,i,-9.8,·,·,·,·,·
COc1ccccc1C(=O)Nc1cccc(NC(=O)c2ccccc2C)c1,-11.7*,i,0.76,-9.09*,i,-15.3,54.5%*,i,30.5%*,83.7*,i
CC(C)Cc1ccc(/C=C/C(=O)N2CCCCC2)cc1,-12.7*,i,2.25,-9.8*,i,-8.8,74.0%*,i,39.0%*,114.0*,i
COc1cccc(OC)c1C(=O)Nc1ccnn1C,i,i,0.01,i,i,-1.6,·,·,·,·,·
Cc1cc(NC(=S)N(CCN2CCCCC2)Cc2ccco2)ccc1Cl,-11.4*,i,1.67,-8.19*,i,-12.7,25.0%*,i,27.5%*,108.0*,i
CC(C)CCN(C(=S)Nc1cccc(F)c1)C(C)c1cccs1 (stereo not drawn),-13.8*,i,0.28,-10.2*,i,-13.7,50.5%*,i,50.5%*,118.7*,0.152*
O=C(CNS(=O)(=O)c1ccccc1)N1CCc2ccccc2C1,i,i,-2.27,i,i,-1.2,·,·,·,·,·
Cc1ccc(Cl)cc1N1CCN(C2CCCCC2NS(=O)(=O)c2ccccc2)CC1 (stereo not drawn),-9.35*,i,0.27,-17.1*,i,-9.8,54.5%*,i,43.0%*,111.7*,0.144*
CCOc1ccc(CCNC(=O)CS(=O)Cc2nc(-c3ccccc3C)oc2C)cc1OCC (stereo not drawn),i,i,-1.76,i,i,-5.3,·,·,·,·,·
Cn1c2ccccc2c(=O)c2c(=O)n(-c3ccccc3)c(-c3ccc(C(C)(C)C)cc3)nc21,-8.91*,i,1.21,-11.5*,i,-11.1,33.5%*,i,i,130.0*,0.099*
Cc1nnc(SCC(=O)Nc2sc3c(c2C(=O)c2ccccc2)CCCC3)s1,i,i,-2.05,i,i,-7.8,i,i,i,·,·
CC(C)CN1CC(COCc2ccccc2)Oc2ccccc2S1(=O)=O (stereo not drawn),i,·,·,·,·,·,·,·,·,·,·
COc1cccc(C(=O)NCC(c2cccs2)N2CCc3ccccc32)c1 (stereo not drawn),-13.9*,i,2.1,-17*,i,-7.0,55.5%*,i,37.0%*,134.7*,0.121*
COC(=O)C1=C(C)N(CCCC(=O)O)C(=O)NC1c1ccc(C#N)cc1 (stereo not drawn),i,i,0.02,i,i,-1.9,·,·,·,·,·
O=C(OCc1cc(=O)n2ccsc2n1)c1ccc(O)cc1O,i,·,·,·,·,·,·,·,·,·,·
COc1ccc(NC(=O)/C(C#N)=C\c2ccc(N3CCOCC3)o2)cc1,-11.5*,i,-4.82,-8.73*,10*,-22.1,48.5%*,35.5%*,76.5%*,131.7*,0.0913*
COC(=O)c1cc2sccc2n1Cc1nc(-c2cccc(Cl)c2)oc1C,-8.7*,i,1.49,-8.49*,i,-1.3,28.0%*,i,30.5%*,93.3*,i
